pEC50: −log10 of the molar value. ≈ marks a conversion by molar mass, not a printed value.
Legend:
Assay type in all cases: functional, cell-based
DU-145 = assay: Cytotoxicity against human DU145 cells after 3 days by sulforhodamine B assay; conditions: DU-145, 72 h
Summary of the method: (§1)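 Freshly trypsinized cells seeded at 5000 per well; compounds added from DMSO-diluted stock. Cells grown in RPMI-1640 with 25 mM HEPES, 0.25% sodium bicarbonate, 10% FBS and 100 μg/mL kanamycin. After three days, attached cells fixed with cold 10% TCA and stained with 0.4% SRB. Bound dye solubilized and absorbance read at 562 nm. EC50 (50% growth reduction) averaged from at least three independent determinations.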

PC-3 = assay: Cytotoxicity against human PC3 cells after 3 days by sulforhodamine B assay; conditions: PC-3, 72 h; summary of the method: as §1
[1] = Cytotoxicity against human KBVIN cells after 3 days by sulforhodamine B assay; conditions: 72 h; summary of the method: as §1
A549 = assay: Cytotoxicity against human A549 cells after 3 days by sulforhodamine B assay; conditions: A549, 72 h; summary of the method: as §1
MCF7 = assay: Cytotoxicity against human MCF7 cells after 3 days by sulforhodamine B assay; conditions: MCF7, 72 h; summary of the method: as §1
KB = assay: Cytotoxicity against human KB cells after 3 days by sulforhodamine B assay; conditions: 72 h; summary of the method: as §1
HCT-8 = assay: Cytotoxicity against human HCT8 cells after 3 days by sulforhodamine B assay; conditions: HCT-8, 72 h; summary of the method: as §1

COC1=CC(=O)c2ccc3cc(OC)c(OC)c(O)c3c2C1=O [CALANQUINONE A]
EC50 (DU-145): 0.34 µg/mL (≈ 1.08 µM) | EC50 (PC-3): 0.16 µg/mL (≈ 0.509 µM) | EC50 [1]: 0.45 µg/mL (≈ 1.43 µM) | EC50 (A549): 0.19 µg/mL | EC50 (MCF7): < 0.02 µg/mL | EC50 (KB): 0.32 µg/mL (≈ 1.02 µM) | EC50 (HCT-8): 0.2 µg/mL

COc1cc(O)c(-c2c(O)cc(OC)c3c2CCc2cc(O)ccc2-3)c2c1-c1ccc(O)cc1CC2
EC50 (DU-145): 4.11 µg/mL (≈ 8.52 µM) | EC50 (PC-3): 5.37 µg/mL (≈ 11.1 µM) | EC50 [1]: 3.96 µg/mL (≈ 8.21 µM) | EC50 (A549): 4.61 µg/mL | EC50 (MCF7): 3.5 µg/mL | EC50 (KB): 4.4 µg/mL (≈ 9.12 µM) | EC50 (HCT-8): 4.6 µg/mL

COC1=CC(=O)c2ccc3cc(OC)c(O)c(OC)c3c2C1=O [CALANQUINONE B]
EC50 (DU-145): 6.45 µg/mL (≈ 20.5 µM) | EC50 (PC-3): 1.55 µg/mL (≈ 4.93 µM) | EC50 [1]: 13.3 µg/mL (≈ 42.3 µM) | EC50 (A549): 4.54 µg/mL | EC50 (MCF7): 1.81 µg/mL | EC50 (KB): 6.46 µg/mL (≈ 20.6 µM) | EC50 (HCT-8): 4.56 µg/mL

COC1=CC(=O)c2ccc3cc(OC)c(OC)cc3c2C1=O [SPHENONE A]
EC50 (KB): 2.7 µg/mL (≈ 9.05 µM)

COc1cc2c(c(OC)c1O)-c1c(O)ccc(O)c1CC2 [CALANHYDROQUINONE A]
EC50 (DU-145): 5.84 µg/mL (≈ 20.3 µM) | EC50 (PC-3): 2.52 µg/mL (≈ 8.74 µM) | EC50 [1]: 5.37 µg/mL (≈ 18.6 µM) | EC50 (A549): 3.58 µg/mL | EC50 (MCF7): 2.31 µg/mL | EC50 (KB): 3.47 µg/mL (≈ 12 µM) | EC50 (HCT-8): 4.57 µg/mL

COc1c(O)cc2c(c1OC)-c1c(O)ccc(O)c1CC2 [CALANHYDROQUINONE B]
EC50 (DU-145): 5.46 µg/mL (≈ 18.9 µM) | EC50 (PC-3): 2.62 µg/mL (≈ 9.09 µM) | EC50 [1]: 5.24 µg/mL (≈ 18.2 µM) | EC50 (A549): 4.07 µg/mL | EC50 (MCF7): 3.28 µg/mL | EC50 (KB): 3.75 µg/mL (≈ 13 µM) | EC50 (HCT-8): 5.16 µg/mL

COc1cc2c(c(OC)c1OC)-c1c(O)ccc(O)c1CC2 [CALANHYDROQUINONE C]
EC50 (DU-145): 3.78 µg/mL (≈ 12.5 µM) | EC50 (PC-3): 0.85 µg/mL (≈ 2.81 µM) | EC50 [1]: 4.73 µg/mL (≈ 15.6 µM) | EC50 (A549): 2.36 µg/mL | EC50 (MCF7): 1.7 µg/mL | EC50 (KB): 2.86 µg/mL (≈ 9.46 µM) | EC50 (HCT-8): 3.96 µg/mL

COc1cc2c(cc1O)CCc1cc(O)cc(OC)c1-2
EC50 (DU-145): 5.38 µg/mL (≈ 19.8 µM) | EC50 (PC-3): 2.67 µg/mL (≈ 9.81 µM) | EC50 [1]: 5.84 µg/mL (≈ 21.4 µM) | EC50 (A549): 4.24 µg/mL | EC50 (MCF7): 2.59 µg/mL | EC50 (KB): 3.9 µg/mL (≈ 14.3 µM) | EC50 (HCT-8): 4.55 µg/mL

COc1cc2c(c(OC)c1O)C1=C(CC2)C(=O)C=CC1=O [CALANQUINONE C]
EC50 (DU-145): 4.34 µg/mL (≈ 15.2 µM) | EC50 (PC-3): 2.07 µg/mL (≈ 7.23 µM) | EC50 [1]: 4.68 µg/mL (≈ 16.3 µM) | EC50 (A549): 3.58 µg/mL | EC50 (MCF7): 2.12 µg/mL | EC50 (KB): 2.97 µg/mL (≈ 10.4 µM) | EC50 (HCT-8): 4.14 µg/mL

COc1cc(O)c(-c2c(O)cc(OC)c3c2ccc2cc(O)ccc23)c2c1-c1ccc(O)cc1CC2 [CIRRHOPETALANTHRIN]
pEC50 (A549): 4.95 | pEC50 (MCF7): 4.90 | pEC50 (HCT-8): 5.14

CC(=O)O[C@H]1C(=O)[C@@]2(C)[C@H]([C@H](OC(=O)c3ccccc3)[C@]3(O)C[C@H](OC(=O)[C@H](O)[C@@H](NC(=O)c4ccccc4)c4ccccc4)C(C)=C1C3(C)C)[C@]1(OC(C)=O)CO[C@@H]1C[C@@H]2O [PACLITAXEL]
EC50 (DU-145): < 0.005 µg/mL | EC50 (PC-3): 0.0097 µg/mL (≈ 0.0114 µM) | EC50 [1]: 2.16 µg/mL (≈ 2.53 µM) | EC50 (A549): < 0.005 µg/mL | EC50 (MCF7): 0.0072 µg/mL | EC50 (KB): < 0.005 µg/mL | EC50 (HCT-8): 0.21 µg/mL

COC1=CC(=O)c2ccc3ccccc3c2C1=O [ANNOQUINONE A]
EC50 (KB): 0.16 µg/mL (≈ 0.672 µM)

COc1cc(O)cc2c1-c1ccc(O)cc1CC2
EC50 (DU-145): 4.79 µg/mL (≈ 19.8 µM) | EC50 (PC-3): 2.82 µg/mL (≈ 11.6 µM) | EC50 [1]: 7.92 µg/mL (≈ 32.7 µM) | EC50 (A549): 5.05 µg/mL | EC50 (MCF7): 1.8 µg/mL | EC50 (KB): 3.4 µg/mL (≈ 14 µM) | EC50 (HCT-8): 3.84 µg/mL

COc1cc(O)c2c(c1)CCc1ccc(O)c(OC)c1-2 [CALANPHENANTHRENE A]
EC50 (DU-145): 13.2 µg/mL (≈ 48.5 µM) | EC50 (PC-3): 7.06 µg/mL (≈ 25.9 µM) | EC50 [1]: 5.48 µg/mL (≈ 20.1 µM) | EC50 (A549): 7.71 µg/mL | EC50 (MCF7): 6.52 µg/mL | EC50 (KB): 11.8 µg/mL (≈ 43.3 µM) | EC50 (HCT-8): 6.73 µg/mL

COc1cc2ccc3cccc(O)c3c2c(OC)c1O [BULBOPHYLLANTHRIN]
EC50 (DU-145): 8.29 µg/mL (≈ 30.7 µM) | EC50 (PC-3): 3.38 µg/mL (≈ 12.5 µM) | EC50 [1]: 6.99 µg/mL (≈ 25.9 µM) | EC50 (A549): 5.06 µg/mL | EC50 (MCF7): 3.26 µg/mL | EC50 (KB): 5.63 µg/mL (≈ 20.8 µM) | EC50 (HCT-8): 5.26 µg/mL

Source: ChEMBL document CHEMBL1152308, “Cytotoxic phenanthrenequinones and 9,10-dihydrophenanthrenes from Calanthe arisanensis” (J Nat Prod, 2009)
